This is one part of a sample in which hits are shown more often than they occur.
Fibroblast inh – antiproliferative effect on LL 47 fibroblasts – human, LL 47 cells, CellTiter-Glo luminescence, primary screen; LL 47 human lung fibroblast viability, ATP luminescence; stronger effect = lower value; viability, % at 10 µM; 85,000 compounds, 1.1% hits; AID 719, 2007;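 active means viability at or below 50% in the single dose screen; inactive means viability above 50%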;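 further: compound exposure lasted 72 h before the ATP readout; 100% = median luminescence of untreated cell-only wells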
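Test system: LL 47 human lung fibroblasts / Incubation: 72 h compound exposure at 37 °C after overnight plating / Technique: luminescent ATP detection, CellTiter-Glo / Compound dosing: 0.1% DMSO in all compound wells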
HUVEC inhibit – inhibitors of HUVEC proliferation, primary screen, cell-based, 384-well | CellTiter-Glo luminescence, 72 h; stronger effect = lower value | viability, % at 10 µM (by protocol) | 86,000 compounds, 1.1% hits | AID 648, 2007;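 active means viability at or below 30%; inactive means viability above 30%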;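 further: 100% = median luminescence of DMSO-only cell control wells on each plate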
H69AR growth 86K – proliferation blockers of H69AR lung cancer cells, primary screen, cell-based, human, 86K library; H69AR lung tumor viability, ATP luminescence, 72 h; stronger effect = lower value; 85,000 compounds, 6% hits; AID 598, 2007; viability, % at 10 µM;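 active means viability at or below 40%; inactive means viability above 40%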;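 further: multidrug resistant small cell line overexpressing MRP-1 efflux transporter; 100% = mean luminescence of untreated control wells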
bCat KO growth – primary screen for growth suppressors in beta-catenin knockout HCT116 cells (colon tumor, human) | viability, % at 10 µM | AID 818, 2007 | 140,000 compounds, 1.5% hits | HCT116 beta-catenin knockout viability, CellTiter-Glo, 60 h; stronger effect = lower value;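 active means viability at or under a set limit, the compound median less 4 SD, cut at about 6% in these data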;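 further: 0% = Hyamine 1622 control at 20 µM and 100% = untreated cell control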
HCT116 PTEN-null – growth suppression of PTEN-null HCT116, primary screen, cell-based, CellTiter-Glo. HCT116 PTEN-null viability, 60 h; stronger effect = lower value. viability, % at 10 µM. 140,000 compounds, 1.2% hits. AID 827, 2007;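 active means viability at or below a set limit, 4 SD under the median of all tested compounds, cut at about 3.7% in these data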;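 further: PTEN knockout HCT116 line with beta catenin targeted HCT116 as companion control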
Numbers without * were called inactive; . = not tested or not shown.

SMILES | Fibroblast inh | HUVEC inhibit | H69AR growth 86K | bCat KO growth | HCT116 PTEN-null
CCOC(=O)c1[nH]c(C)c(C(=O)OC(C)C(=O)Nc2ncc(Cl)cc2Cl)c1C (stereo not drawn) | 96 | 79 | 26* | 52 | 42
CC(=O)Nc1cccc(C(=O)/C=C/c2ccc(Br)cc2)c1 | . | . | . | 1.5* | 1.3*
CCOC(=O)c1c(NC(=O)CSc2nc3c(c(=O)n(C)c(=O)n3C)n2CC)sc(C)c1C | 88 | 53 | 4.0* | . | .
CCCC12C(=O)C(C)(C(c3ccccc3)=C1c1ccccc1)C1C(=O)N(c3ccc(C)cc3)C(=O)C12 (stereo not drawn) | . | . | . | 15 | 13
COc1ccccc1CNCC(O)Cn1c2ccccc2c2ccccc21 (stereo not drawn) | . | . | . | 1.5* | 1.4*
Cc1ccc(-c2nn(CC(=O)NCCN3CCOCC3)c(=O)c3ccccc23)cc1 | 100 | 95 | 93 | 87 | 95
CCCn1c(CCC(=O)Nc2ccccc2Cc2ccccc2)nc2cc(S(=O)(=O)N3CCOCC3)ccc21 | 90 | 107 | 39* | 63 | 70
Cc1ccc(NC(=S)N2CCN(CCN3C(=O)c4cccc5cccc(c45)C3=O)CC2)cc1 | . | . | . | 47 | 49
Cc1cc2nc(-c3ccc(SCC(=O)N4CCOCC4)nc3)[nH]c2cc1C | 91 | 45 | 28* | 36 | 32
N=c1c(C(=O)NCc2ccc3c(c2)OCO3)cc2c(=O)n3ccccc3nc2n1Cc1cccnc1 | 92 | 87 | 72 | 77 | 72
CCNC(=O)c1c(NC(=O)C2COc3ccccc3O2)sc2c1CCCC2 (stereo not drawn) | 87 | 54 | 72 | 84 | 72
O=C(COC(=O)CC1CCCC1)Nc1cc2c(cc1Cl)C(=O)c1ccccc1C2=O | 79 | 32 | 19* | 68 | 79
CC12C(=O)N(c3ccccn3)C(=O)C1C1C=CC2C1 (stereo not drawn) | 101 | 102 | 82 | 104 | 104
C=CCSc1nc(=O)n2cccc(C)c2n1 | . | . | . | 96 | 94
CCOc1ccc(C(=O)Nc2ccc(NC(=O)c3ccco3)c(Cl)c2)cc1Br | . | . | . | 70 | 53
CC1CC(C)CN(Cc2nc(N)nc(Nc3ccc4ccccc4c3)n2)C1 (stereo not drawn) | 64 | 50 | 12* | 21 | 23
CCOC(=O)c1ccccc1NC(=O)CSc1nc2c(c(=O)n(C)c(=O)n2C)n1C | . | 107 | 32* | 101 | 97
CCOc1cc(C(=O)OCC(=O)Nc2cc(C)on2)cc(OCC)c1OCC | 108 | 69 | 79 | 90 | 98
Cc1c(C(=O)NCC2CCCO2)oc2ccc(S(=O)(=O)N3CCCCC3)cc12 (stereo not drawn) | 93 | 83 | 86 | 90 | 92
COc1ccccc1S(=O)(=O)Cc1ccc(C(=O)NCc2cccs2)o1 | 96 | 108 | 106 | 105 | 110
Nc1nc(SCC(=O)Nc2ccccc2Oc2ccccc2)n[nH]1 | . | . | . | 90 | 90
CSc1nccc(-c2nn(-c3ccc(C)cc3)ccc2=O)n1 | 58 | 48 | 24* | 19 | 23
O=C(Cc1cccs1)Nc1nnc(COc2ccccc2)s1 | 89 | 99 | 104 | . | .
Cc1ccc(CNC(=O)CSc2c3c(nc4ccc(Cl)cc24)CCCC3)o1 | 77 | 74 | 15* | 87 | 86
Cc1ccc(C)c(N2C(=O)CC(N3CCN(Cc4ccc5c(c4)OCO5)CC3)C2=O)c1 (stereo not drawn) | 103 | 106 | 87 | 93 | 99
SMILES | Fibroblast inh | HUVEC inhibit | H69AR growth 86K | bCat KO growth | HCT116 PTEN-null
COC(=O)c1ccc(N=c2sc(C(=O)OC)cc(=O)n2C)cc1 | 55 | 58 | 24* | . | .
CC1CC(C)CN(C(=O)COC(=O)c2cc3ccccc3cc2O)C1 (stereo not drawn) | 92 | 70 | 88 | 73 | 74
COc1ccccc1CNC(=O)C1CCN(Cc2nc(-c3cccc(Cl)c3)oc2C)CC1 | 89 | 56 | 40* | 22 | 24
COc1ccc(C)cc1NS(=O)(=O)c1ccc(Br)s1 | 88 | 61 | 22* | 86 | 70
CCC(C)n1ncn(-c2ccc(N3CCN(c4ccc(OCC5COC(Cn6cncn6)(c6ccc(Cl)cc6Cl)O5)cc4)CC3)cc2)c1=O (stereo not drawn) | 72 | 18* | 62 | . | .
CCN(CC)c1ccc2c(C)c(-c3ccc(N)cc3)c(=O)oc2c1 | 97 | 79 | 51 | 88 | 85
Cc1cc2oc(=O)cc(CN3CCOCC3)c2cc1C | 97 | 96 | 79 | 86 | 88
N#Cc1c(Cl)nc(N/N=C/c2ccccc2)c(Cl)c1Cl | . | . | . | 2.8* | 1.6*
Cc1cc(C(F)(F)F)n(-c2nc(C(=O)NNS(=O)(=O)c3ccccc3)cs2)n1 | 103 | 110 | 89 | 93 | 90
Cc1cc(C)cc(OCC(=O)N2N=C(C(F)(F)F)CC2(O)C(C)(C)C)c1 (stereo not drawn) | 98 | 91 | 34* | 89 | 90
COc1ccccc1-n1c(CNC(=O)c2ccco2)nnc1SCC(=O)Nc1nccs1 | 95 | 71 | 33* | 86 | 84
Cn1nc(-c2ccc(Cl)cc2)c2cc(C(=O)NCCCN3CCOCC3)sc21 | 39* | 2.9* | 43 | 15 | 27
CC(C)Cc1nc(C#N)c(N2CCC(C(N)=O)CC2)o1 | . | . | . | 89 | 95
O=C(NCC1CCCO1)C1CCN(S(=O)(=O)N2CCCC2)CC1 (stereo not drawn) | . | 84 | 101 | 102 | 96
Cc1onc(-c2ccccc2)c1C(=O)N1CCC(C)CC1 | 99 | 85 | 91 | 91 | 97
CCOc1cc(N2CCOCC2)c(OCC)cc1NC(=O)c1cc(-c2ccco2)nc2ccccc12 | 9.1* | 15* | 4.0* | 71 | 66
CCCOc1ccc(C(=O)NC(=S)NCc2cccnc2)cc1 | . | . | . | 91 | 84
CCOC(=O)N1CCN(S(=O)(=O)c2ccc(F)cc2)CC1 | 102 | 88 | 104 | 105 | 93
O=C(c1ccc(Br)cc1)c1cc([N+](=O)[O-])ccc1N1CCCCC1 | . | . | . | 13 | 14
Oc1ccccc1-c1nc(NCc2ccco2)c2ccccc2n1 | 74 | 47 | 36* | 38 | 35
Cc1nc(N2CCN(c3ccccc3)CC2)[nH]c(=O)c1Cc1cccc2ccccc12 | 57 | 52 | 22* | 38 | 37
CC1=CC(C)(C)N(S(=O)(=O)c2ccc(C)cc2)c2cc(C)ccc21 | 52 | 44 | 35* | 11 | 14
CCCCOC(=O)CSC1=C(C#N)C(c2ccc3c(c2)OCO3)CC(=O)N1 (stereo not drawn) | 100 | 92 | 88 | 83 | 84
CCCn1nnnc1NCc1cccn1C | 99 | 95 | 104 | 88 | 106
COc1ccc(-c2ccc(C#N)c(SCC(=O)NCCc3ccccc3)n2)cc1OC | . | . | . | 5.7* | 4
COc1ccc(C(=O)C(CCCCC(CN(C)C)C(=O)c2ccc(OC)cc2)CN(C)C)cc1 (stereo not drawn) | . | . | . | 18 | 18
COC(=O)c1sccc1NC(=O)c1cc(-c2cccc(C)c2)nc2ccccc12 | . | . | . | 2.0* | 0.8*
COc1ccc(-c2csc(N(CCCN(C)C)C(=O)c3cccs3)n2)cc1 | 94 | 76 | 22* | 51 | 62
CN(C)S(=O)(=O)c1ccc(C(=O)Nc2nnc(-c3ccc4c(c3)CCCC4)o2)cc1 | 71 | 40 | 28* | 15 | 15

Bioassay records: PubChem, SRMLSC
